Screening data from PubChem.
Rows were chosen to be rich in hits. Some 6.4% of all compounds tested hit in one or more screens of this group.
MPTP inh – inhibitors of mitochondrial permeability transition pore; isolated mouse mitochondria, Ca2+ swelling absorbance, 30 min; inhibition, % at 10 µM; hit rate 1.4% among 360,000; AID 602449;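 active = inhibition of 50% or more, scaled per plate between neutral and stimulator controls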;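 note: 0% = DMSO wells given calcium and 100% = 1 mM EGTA wells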
TbMetRS inhib – Trypanosoma brucei MetRS inhibition | purified T. brucei MetRS, ATP depletion, Kinase-Glo luminescence | hit rate 0.4% among 360,000 | inhibition, % at 11.9 µM | AID 624268;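 active = inhibition above a per-plate cutoff of the control wells' mean inhibition plus 3 SD, cut at about 5.5% in these data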;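 note: 0% = DMSO wells median and 100% = median of wells with control inhibitor compound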
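technique = Kinase-Glo luminescence, ATP depletion format | system = purified MetRS (methionyl-tRNA synthetase) enzyme from Trypanosoma brucei | timing = 15 min preincubation, 2 h reaction, all 25 °C | evaluation = percent inhibition versus plate control medians | dosing = single dose, 11.9 µM final nominal, 0.9% final DMSO | also added = substrates ATP, L-methionine and bulk Escherichia coli tRNA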
EBV gp42 inh – EBV gp42 inhibition; Fluorescence polarization binding assay, mP read-out; inhibition, % (tested at 21.74 µM); Q1HVG2; hit rate 0.42% among 220,000; AID 1085; in the data active = inhibition above about 50%
Target sequence (Q1HVG2 whole entry, looked up): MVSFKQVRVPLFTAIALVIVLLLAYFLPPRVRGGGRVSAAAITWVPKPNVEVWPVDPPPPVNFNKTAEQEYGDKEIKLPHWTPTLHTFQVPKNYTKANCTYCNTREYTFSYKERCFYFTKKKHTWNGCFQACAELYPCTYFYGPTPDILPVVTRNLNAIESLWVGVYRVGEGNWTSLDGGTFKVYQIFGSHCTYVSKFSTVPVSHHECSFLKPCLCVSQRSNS
CHOP inhibitor – CHOP inhibition in unfolded protein response; CHO-K1 CHOP-promoter luciferase, tunicamycin-induced, 15-18 h; inhibition, % at 10 µM; hit rate 3.8% among 220,000;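 active = compounds that reduced the stress-induced luciferase reporter signal by more than about 70% of percent inhibition, limit read from the data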;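 note: 0% = tunicamycin plus vehicle and 100% = wells without tunicamycin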
WT yeast gro inh – growth inhibition of WT yeast, mitochondrial fusion screen | mitochondrial fusion phenotypic screen, WT strain | inhibition, % at 10 µM | hit rate 2.1% among 190,000; in the data active = inhibition above about 58%; tested in S. cerevisiae
NR3A LBD binder – NR3A (human) ligand-binding domain modulation; NR3A LBD differential scanning fluorimetry, Tm shift; 0% = protein alone, 100% = glycine-bound protein; Tm shift relative to glycine control, % at 25 µM; hit rate 2.5% among 340,000; AID 1259313;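 active = melting temperature shift of at least 10% of the positive control shift, at one fixed dose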
TbMetRS confirm – confirmation of Trypanosoma brucei MetRS inhibitors. shares compounds with TbMetRS inhib. T. brucei MetRS enzyme, luminescence (ATP depletion). inhibition, % at 11.9 µM. hit rate 93% among 1,400. AID 624412; in the data active = inhibition above about 7%
Jurkat cytotox – counter-screen for T. brucei MetRS inhibitors: Jurkat cell cytotoxicity. shares compounds with TbMetRS inhib. Jurkat cells viability, ATP luminescence. inhibition, % at 8.3 µM. hit rate 12% among 1,400. AID 624413; in the data active = inhibition above about 15%;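 note: 0% = vehicle and 100% = reference inhibitor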
Tb MetRS inh FP – inhibits T. brucei methionyl tRNA synthetase in orthogonal FP test | shares compounds with TbMetRS inhib | purified T. brucei MetRS, fluorescence polarization | inhibition, % at 11.9 µM | hit rate 44% among 1,400 | AID 651607; in the data active = inhibition above about 17%;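 note: 0% = vehicle wells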
* marks the source's active call; other numbers are inactive results; nt = not tested or not shown; ! = a repeat was not active.

SMILES	MPTP inh	TbMetRS inhib	EBV gp42 inh	CHOP inhibitor	WT yeast gro inh	NR3A LBD binder	TbMetRS confirm	Jurkat cytotox	Tb MetRS inh FP
O=C(Nc1ccc(Cl)c(Cl)c1)c1ccco1	0	-1	nt	nt	nt	5	nt	nt	nt
c1ccc(CNc2c3c(nc4ccccc24)CCC3)cc1	50	0	0	18	nt	0	nt	nt	nt
COCCNC(=O)c1c(N)n(CCC(C)C)c2nc3ccccc3nc12	-2	0	-2	68	8	-7	nt	nt	nt
CN(C)Cc1c[nH]c2cc([N+](=O)[O-])ccc12	-1	6.7*	nt	nt	nt	0	30*	-3	14
O=C(c1cccs1)c1cn(Cc2ccccc2Cl)c2ccccc12	4	0	-5	42	33	-6	nt	nt	nt
CCOC(=O)c1ccc2c(c1)n(Cc1ccccc1)c(C)[n+]2CC	-1	-1	-7	12	-5	-3	nt	nt	nt
Nc1c(C(=O)NC2CCCC2)c2nc3ccccc3nc2n1CC1CCCO1 (centres undefined)	4	7.5*	-1	76*	50	-9	5	-1	5
CCOC(=O)c1c(NS(=O)(=O)c2ccccc2)n(CCCOC)c2nc3ccccc3nc12	-1	14*	15	-16	-4	0	5	10	3
Cc1nc2c(=O)n(C)c(=O)nc-2n(C)n1	-6	30*	-7	nt	10	1	22*	91*	12
NC(=O)c1cn(C2OC(CO)C(O)C2O)c2ncnc(N)c12 (centres undefined)	-1	5.9*!	-16	105*	14	3	12*	97*	12
COc1ccc(Cn2c(N)c(C(=O)NCc3ccco3)c3nc4ccccc4nc32)cc1OC	-4	8.0*	nt	nt	-4	8	5	14	11
O=C1Nc2ccccc2C1Cc1nc2ccccc2c(=O)n1-c1ccccc1 (centres undefined)	1	9.1*	4	13	nt	3	6.2*	-5	10
CC1(C)C(C(=O)N2CCN(c3ccc(Cl)cc3)CC2)C1(C)C	1	-1	nt	nt	nt	1	nt	nt	nt
CCN(CC)C(=O)c1ccc(NC(=O)c2ccc(-n3cncn3)c([N+](=O)[O-])c2)cc1	-1	8.0*	nt	nt	nt	1	43*	8	26*
